Assay results from ChEMBL document CHEMBL1129508, “Betulinic acid derivatives: a new class of specific inhibitors of human immunodeficiency virus type 1 entry” (J Med Chem, 1996).

Tests used:
[1] = system: Human immunodeficiency virus 1; assay: Inhibitory activity tested against the HIV-1 in CEM cells; assay type: functional, organism-based; details: Human immunodeficiency virus 1, CCRF-CEM
Method in brief: (§1)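 HIV-1-induced cytopathicity in CEM 4 or MT-4 cell cultures was assessed by counting viable cells after MTT (3-(4,5-dimethylthiazol-2-yl)-2,5-diphenyltetrazolium bromide) staining. IC50 is the concentration that inhibits cytopathicity by 50%. For routine testing, the highest concentration was generally 3 µM, because solubility was limited above 10 µM.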

[2] = system: Human immunodeficiency virus 1; assay: Inhibitory activity tested against the HIV-1 in MT-4 cells; assay type: functional, organism-based; details: Human immunodeficiency virus 1, MT4; method in brief: as §1
CCRF-CEM = assay: Inhibitory activity against the HIV-1 in CEM cells; assay type: functional, cell-based; details: Homo sapiens; method in brief: as §1

SMILES	IC50 [1]	IC50 [2]	IC50 (CCRF-CEM)
C=C(C)[C@@H]1CC[C@]2(C(=O)NCCCCCCCC(=O)N3CCC[C@H]3C(=O)O)CC[C@]3(C)[C@H](CCC4[C@@]5(C)CC[C@H](O)C(C)(C)[C@@H]5CC[C@]43C)[C@@H]12 (some centres undefined)	0.64 µM	0.058 µM	
C=C(C)[C@@H]1CC[C@]2(C(=O)NCCCCCCCC(=O)NCCCC(=O)O)CC[C@]3(C)[C@H](CCC4[C@@]5(C)CC[C@H](O)C(C)(C)[C@@H]5CC[C@]43C)[C@@H]12 (some centres undefined)	0.044 µM	0.129 µM	
C=C(C)[C@@H]1CC[C@]2(C(=O)NCCCCCCCC(=O)N[C@H](CCC(=O)O)CC(C)C)CC[C@]3(C)[C@H](CCC4[C@@]5(C)CC[C@H](O)C(C)(C)[C@@H]5CC[C@]43C)[C@@H]12 (some centres undefined)	0.052 µM	0.085 µM	
C=C(C)[C@@H]1CC[C@]2(C(=O)NCCCCCCCC(=O)N[C@@H](CC(C)C)[C@@H](O)CC(=O)O)CC[C@]3(C)[C@H](CCC4[C@@]5(C)CC[C@H](O)C(C)(C)[C@@H]5CC[C@]43C)[C@@H]12 (some centres undefined)	0.05 µM	0.04 µM	
C=C(C)[C@@H]1CC[C@]2(C(=O)NCCCCCCCNC(=O)c3ccccc3C(=O)O)CC[C@]3(C)[C@H](CCC4[C@@]5(C)CC[C@H](O)C(C)(C)[C@@H]5CC[C@]43C)[C@@H]12 (some centres undefined)	1.8 µM		
C=C(C)[C@@H]1CC[C@]2(C(=O)NCCCCCCCC(=O)N(C)CC(=O)O)CC[C@]3(C)[C@H](CCC4[C@@]5(C)CC[C@H](O)C(C)(C)[C@@H]5CC[C@]43C)[C@@H]12 (some centres undefined)	0.25 µM	0.333 µM	
C=C(C)[C@@H]1CC[C@]2(C(=O)NCCCCCCCNC(=O)CCCC(=O)O)CC[C@]3(C)[C@H](CCC4[C@@]5(C)CC[C@H](O)C(C)(C)[C@@H]5CC[C@]43C)[C@@H]12 (some centres undefined)	0.02 µM		
C=C(C)[C@@H]1CC[C@]2(C(=O)NCCCCCCCC(=O)Nc3ccc(C(=O)O)cc3)CC[C@]3(C)[C@H](CCC4[C@@]5(C)CC[C@H](O)C(C)(C)[C@@H]5CC[C@]43C)[C@@H]12 (some centres undefined)	0.07 µM	0.026 µM	
C=C(C)[C@@H]1CC[C@]2(C(=O)NCCCCCCCC(=O)O)CC[C@]3(C)[C@H](CCC4[C@@]5(C)CC[C@H](O)C(C)(C)[C@@H]5CC[C@]43C)[C@@H]12 (some centres undefined)	0.75 µM	0.465 µM	
C=C(C)[C@@H]1CC[C@]2(C(=O)NCCCCCCCC(=O)N[C@H](CO)C(=O)O)CC[C@]3(C)[C@H](CCC4[C@@]5(C)CC[C@H](O)C(C)(C)[C@@H]5CC[C@]43C)[C@@H]12 (some centres undefined)	1.9 µM		
C=C(C)[C@@H]1CC[C@]2(C(=O)NCCCCCCCCCC(=O)O)CC[C@]3(C)[C@H](CCC4[C@@]5(C)CC[C@H](O)C(C)(C)[C@@H]5CC[C@]43C)[C@@H]12 (some centres undefined)	0.6 µM	0.42 µM	
C=C(C)[C@@H]1CC[C@]2(C(=O)NCCCCCCCC(=O)N[C@@H](CC(N)=O)C(=O)O)CC[C@]3(C)[C@H](CCC4[C@@]5(C)CC[C@H](O)C(C)(C)[C@@H]5CC[C@]43C)[C@@H]12 (some centres undefined)	0.95 µM		
C=C(C)[C@@H]1CC[C@]2(C(=O)NCCCCCCCNC(=O)c3cccc(C(=O)O)c3)CC[C@]3(C)[C@H](CCC4[C@@]5(C)CC[C@H](O)C(C)(C)[C@@H]5CC[C@]43C)[C@@H]12 (some centres undefined)	0.105 µM	0.04 µM	
C=C(C)[C@@H]1CC[C@]2(C(=O)NCCCCCCCCCCC(=O)O)CC[C@]3(C)[C@H](CCC4[C@@]5(C)CC[C@H](O)C(C)(C)[C@@H]5CC[C@]43C)[C@@H]12 (some centres undefined)	0.23 µM	0.443 µM	
C=C(C)[C@@H]1CC[C@]2(C(=O)NCCCCCCCC(=O)N[C@@H](CC(C)C)[C@H](O)CC(=O)O)CC[C@]3(C)[C@H](CCC4[C@@]5(C)CC[C@H](O)C(C)(C)[C@@H]5CC[C@]43C)[C@@H]12 (some centres undefined)	0.05 µM	0.044 µM	
C=C(C)[C@@H]1CC[C@]2(C(=O)NCCCCCCCC(=O)NC(CC(=O)O)c3ccccc3)CC[C@]3(C)[C@H](CCC4[C@@]5(C)CC[C@H](O)C(C)(C)[C@@H]5CC[C@]43C)[C@@H]12 (some centres undefined)	0.085 µM	0.047 µM	
C=C(C)[C@@H]1CC[C@]2(C(=O)NCCCCCCCNC(=O)CC(=O)O)CC[C@]3(C)[C@H](CCC4[C@@]5(C)CC[C@H](O)C(C)(C)[C@@H]5CC[C@]43C)[C@@H]12 (some centres undefined)	0.05 µM	0.034 µM	

Other lines, results leading:

IC50 [1]	IC50 [2]	IC50 (CCRF-CEM)	SMILES
0.25 µM	0.25 µM		C=C(C)[C@@H]1CC[C@]2(C(=O)NCCCCCCCC(=O)N[C@@H](CO)C(=O)O)CC[C@]3(C)[C@H](CCC4[C@@]5(C)CC[C@H](O)C(C)(C)[C@@H]5CC[C@]43C)[C@@H]12 (some centres undefined)
0.13 µM			C=C(C)[C@@H]1CC[C@]2(C(=O)NCCCCCCCC(=O)NCC(C)C(=O)O)CC[C@]3(C)[C@H](CCC4[C@@]5(C)CC[C@H](O)C(C)(C)[C@@H]5CC[C@]43C)[C@@H]12 (some centres undefined)
0.42 µM	3.4 µM		C=C(C)[C@@H]1CC[C@]2(C(=O)NCCCCCCCCC(=O)O)CC[C@]3(C)[C@H](CCC4[C@@]5(C)CC[C@H](O)C(C)(C)[C@@H]5CC[C@]43C)[C@@H]12 (some centres undefined)
0.1 µM	0.094 µM		C=C(C)[C@@H]1CC[C@]2(C(=O)NCCCCCCCC(=O)NCCC(=O)O)CC[C@]3(C)[C@H](CCC4[C@@]5(C)CC[C@H](O)C(C)(C)[C@@H]5CC[C@]43C)[C@@H]12 (some centres undefined)
10 µM			C=C(C)[C@@H]1CC[C@]2(C(=O)NCCCCCCCC(=O)N[C@@H](CCCCN)C(=O)O)CC[C@]3(C)[C@H](CCC4[C@@]5(C)CC[C@H](O)C(C)(C)[C@@H]5CC[C@]43C)[C@@H]12 (some centres undefined)
0.08 µM			C=C(C)[C@@H]1CC[C@]2(C(=O)NCCCCCCCC(=O)Nc3cccc(C(=O)O)c3)CC[C@]3(C)[C@H](CCC4[C@@]5(C)CC[C@H](O)C(C)(C)[C@@H]5CC[C@]43C)[C@@H]12 (some centres undefined)
		3 µM	C=C(C)[C@@H]1CC[C@]2(C(=O)NCCCCCC(=O)NCCCC(=O)O)CC[C@]3(C)[C@H](CCC4[C@@]5(C)CC[C@H](O)C(C)(C)[C@@H]5CC[C@]43C)[C@@H]12 (some centres undefined)
0.095 µM	0.053 µM		C=C(C)[C@@H]1CC[C@]2(C(=O)NCCCCCCCNC(=O)CCC(=O)O)CC[C@]3(C)[C@H](CCC4[C@@]5(C)CC[C@H](O)C(C)(C)[C@@H]5CC[C@]43C)[C@@H]12 (some centres undefined)
0.13 µM	0.033 µM		C=C(C)[C@@H]1CC[C@]2(C(=O)NCCCCCCCC(=O)N[C@@H](Cc3ccccc3)[C@@H](O)CC(=O)O)CC[C@]3(C)[C@H](CCC4[C@@]5(C)CC[C@H](O)C(C)(C)[C@@H]5CC[C@]43C)[C@@H]12 (some centres undefined)
0.2 µM	0.033 µM		C=C(C)[C@@H]1CC[C@]2(C(=O)NCCCCCCCC(=O)NCC(O)CC(=O)O)CC[C@]3(C)[C@H](CCC4[C@@]5(C)CC[C@H](O)C(C)(C)[C@@H]5CC[C@]43C)[C@@H]12 (some centres undefined)
0.13 µM			C=C(C)[C@@H]1CC[C@]2(C(=O)NCCCCCCCC(=O)NC(C)CC(=O)O)CC[C@]3(C)[C@H](CCC4[C@@]5(C)CC[C@H](O)C(C)(C)[C@@H]5CC[C@]43C)[C@@H]12 (some centres undefined)
0.061 µM			C=C(C)[C@@H]1CC[C@]2(C(=O)NCCCCCCCC(=O)NCCCCC(=O)O)CC[C@]3(C)[C@H](CCC4[C@@]5(C)CC[C@H](O)C(C)(C)[C@@H]5CC[C@]43C)[C@@H]12 (some centres undefined)
0.55 µM	0.25 µM		C=C(C)[C@@H]1CC[C@]2(C(=O)NCCCCCCCCCCCC(=O)O)CC[C@]3(C)[C@H](CCC4[C@@]5(C)CC[C@H](O)C(C)(C)[C@@H]5CC[C@]43C)[C@@H]12 (some centres undefined)
0.092 µM	0.062 µM		C=C(C)[C@@H]1CC[C@]2(C(=O)NCCCCCCCC(=O)N[C@@H](C)C(=O)O)CC[C@]3(C)[C@H](CCC4[C@@]5(C)CC[C@H](O)C(C)(C)[C@@H]5CC[C@]43C)[C@@H]12 (some centres undefined)
0.155 µM			C=C(C)[C@@H]1CC[C@]2(C(=O)NCCCCCCCC(=O)NC(CC(=O)O)C(F)(F)F)CC[C@]3(C)[C@H](CCC4[C@@]5(C)CC[C@H](O)C(C)(C)[C@@H]5CC[C@]43C)[C@@H]12 (some centres undefined)
2 µM			C=C(C)[C@@H]1CC[C@]2(C(=O)NCCCCCCCC(=O)N[C@@H](Cc3ccccc3)C(=O)O)CC[C@]3(C)[C@H](CCC4[C@@]5(C)CC[C@H](O)C(C)(C)[C@@H]5CC[C@]43C)[C@@H]12 (some centres undefined)
18 µM			C=C(C)[C@@H]1CC[C@]2(C(=O)NCCCCCCCC(=O)N[C@@H](CC(=O)O)C(=O)O)CC[C@]3(C)[C@H](CCC4[C@@]5(C)CC[C@H](O)C(C)(C)[C@@H]5CC[C@]43C)[C@@H]12 (some centres undefined)
0.095 µM			C=C(C)[C@@H]1CC[C@]2(C(=O)NCCCCCCCC(=O)NC(F)CC(=O)O)CC[C@]3(C)[C@H](CCC4[C@@]5(C)CC[C@H](O)C(C)(C)[C@@H]5CC[C@]43C)[C@@H]12 (some centres undefined)
		4.5 µM	C=C(C)[C@@H]1CC[C@]2(C(=O)NCCCCC(=O)NCCCCC(=O)O)CC[C@]3(C)[C@H](CCC4[C@@]5(C)CC[C@H](O)C(C)(C)[C@@H]5CC[C@]43C)[C@@H]12 (some centres undefined)
0.11 µM	0.022 µM		C=C(C)[C@@H]1CC[C@]2(C(=O)NCCCCCCCNC(=O)c3ccc(C(=O)O)cc3)CC[C@]3(C)[C@H](CCC4[C@@]5(C)CC[C@H](O)C(C)(C)[C@@H]5CC[C@]43C)[C@@H]12 (some centres undefined)
0.133 µM	0.089 µM		C=C(C)[C@@H]1CC[C@]2(C(=O)NCCCCCCCC(=O)NC(C)(C)C(=O)O)CC[C@]3(C)[C@H](CCC4[C@@]5(C)CC[C@H](O)C(C)(C)[C@@H]5CC[C@]43C)[C@@H]12 (some centres undefined)
0.185 µM			C=C(C)[C@@H]1CC[C@]2(C(=O)NCCCCCCCC(=O)N3CCCC(C(=O)O)C3)CC[C@]3(C)[C@H](CCC4[C@@]5(C)CC[C@H](O)C(C)(C)[C@@H]5CC[C@]43C)[C@@H]12 (some centres undefined)
0.15 µM	0.156 µM		C=C(C)[C@@H]1CC[C@]2(C(=O)NCCCCCCCC(=O)NCC(=O)O)CC[C@]3(C)[C@H](CC[C@@H]4[C@@]5(C)CC[C@H](O)C(C)(C)[C@@H]5CC[C@]43C)[C@@H]12
